Experimental data as given in ChEMBL document CHEMBL4393666, “Synthesis and Anti-HCV Activities of 4'-Fluoro-2'-Substituted Uridine Triphosphates and Nucleotide Prodrugs: Discovery of 4'-Fluoro-2'- C-methyluridine 5'-Phosphoramidate Prodrug (AL-335) for the Treatment of Hepatitis C Infection” (J Med Chem, 2019).
pEC50, pIC50: −log10 of the molar value.

How the values were obtained:
Hepatitis C virus = experiment: Antiviral activity against HCV con1 subgenomic replicon infected in human HuH7 cells assessed as reduction in viral RNA replication by qRT-PCR analysis; assay type: functional, organism-based, Hepacivirus hominis; conditions: isolate Con1, Huh-7
Outline: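 Con1 subgenomic replicon Huh-7 cells (neomycin selection, kept in DMEM/10% FBS with 0.25 mg/ml G418) treated with compounds in DMEM, 2% FBS, 0.5% DMSO, no G418, at 37°C. Total RNA extracted; HCV RNA copy number by multiplex Taqman QRT-PCR. EC50/EC90 by 4-parameter curve fit; EC50 is the mean of ≥2 independent runs.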

[1] = Cytotoxicity against human HuH7 cells infected with HCV con1 subgenomic replicon assessed as reduction in cell viability measured after 3 days by CellTiter-blue cell viability assay; assay type: cell-based, Huh-7
Outline: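 Con1 replicon Huh-7 cells treated as for the replicon assay (DMEM, 2% FBS, 0.5% DMSO, no G418, 37°C) for 3 days. Viability by CellTiter-Blue; CC50 by curve fitting.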

[2] = biological target: RNA-directed RNA polymerase (Hepacivirus hominis, UniProt O39930); experiment: Inhibition of HCV NS5B RNA-dependent RNA polymerase activity assessed as reduction in radiolabeled-CTP incorporation into RNA using cIRES template measured after 2 hrs by microscintillation counting method
DNA polymerase alpha = biological target: T1, DNA polymerase alpha (Homo sapiens, UniProt P09884); experiment: Inhibition of human DNA polymerase-alpha assessed as reduction in [3H]dTTP incorporation in to activated calf thymus DNA substrate at 100 uM by scintillation counting method relative to control; conditions: human DNA polymerase-alpha enzyme, probe [3H]dTTP
T1 sequence (P09884 whole entry): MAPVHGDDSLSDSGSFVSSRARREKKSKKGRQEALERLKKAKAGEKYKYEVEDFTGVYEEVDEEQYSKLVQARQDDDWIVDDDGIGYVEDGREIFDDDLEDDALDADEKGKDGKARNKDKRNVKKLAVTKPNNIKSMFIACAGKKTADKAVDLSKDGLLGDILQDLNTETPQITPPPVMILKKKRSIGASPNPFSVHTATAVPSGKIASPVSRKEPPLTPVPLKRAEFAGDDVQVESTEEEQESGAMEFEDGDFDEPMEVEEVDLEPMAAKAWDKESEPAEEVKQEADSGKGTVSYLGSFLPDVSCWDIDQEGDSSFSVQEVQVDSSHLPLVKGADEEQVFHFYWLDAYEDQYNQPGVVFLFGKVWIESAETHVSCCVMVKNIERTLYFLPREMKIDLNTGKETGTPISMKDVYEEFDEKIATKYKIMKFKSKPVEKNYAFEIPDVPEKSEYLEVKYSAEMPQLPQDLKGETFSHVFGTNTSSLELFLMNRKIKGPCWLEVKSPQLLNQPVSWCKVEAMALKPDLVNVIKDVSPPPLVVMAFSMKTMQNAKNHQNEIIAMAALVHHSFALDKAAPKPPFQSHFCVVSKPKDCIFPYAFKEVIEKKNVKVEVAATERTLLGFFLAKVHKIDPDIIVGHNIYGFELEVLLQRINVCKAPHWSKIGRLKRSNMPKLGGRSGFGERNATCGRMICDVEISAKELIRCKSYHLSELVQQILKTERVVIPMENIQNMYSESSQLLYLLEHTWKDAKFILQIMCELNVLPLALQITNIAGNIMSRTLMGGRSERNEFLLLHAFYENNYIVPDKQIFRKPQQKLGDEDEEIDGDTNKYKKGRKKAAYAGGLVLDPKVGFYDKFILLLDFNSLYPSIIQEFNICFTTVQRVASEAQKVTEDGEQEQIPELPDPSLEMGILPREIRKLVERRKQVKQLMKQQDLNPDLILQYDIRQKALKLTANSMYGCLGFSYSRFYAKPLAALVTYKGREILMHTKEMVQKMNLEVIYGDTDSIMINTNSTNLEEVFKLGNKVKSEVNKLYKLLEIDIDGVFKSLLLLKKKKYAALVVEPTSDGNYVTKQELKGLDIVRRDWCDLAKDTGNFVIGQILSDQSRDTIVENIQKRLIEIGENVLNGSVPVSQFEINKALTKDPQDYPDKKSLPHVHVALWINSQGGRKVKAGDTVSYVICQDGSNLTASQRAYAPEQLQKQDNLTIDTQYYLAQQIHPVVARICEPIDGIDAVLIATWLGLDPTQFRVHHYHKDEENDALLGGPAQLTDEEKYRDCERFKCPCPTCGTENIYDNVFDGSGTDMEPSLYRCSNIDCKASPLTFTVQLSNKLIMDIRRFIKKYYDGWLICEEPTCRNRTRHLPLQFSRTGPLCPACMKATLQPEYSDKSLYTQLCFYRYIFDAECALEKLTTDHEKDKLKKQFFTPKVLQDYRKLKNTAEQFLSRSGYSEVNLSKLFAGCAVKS

DNA polymerase beta = DNA polymerase beta (Homo sapiens, UniProt P06746); experiment: Inhibition of human DNA polymerase-beta assessed as reduction in [3H]dTTP incorporation in to activated calf thymus DNA substrate at 100 uM by scintillation counting method relative to control; conditions: human DNA polymerase-beta enzyme, probe [3H]dTTP
DNA polymerase gamma = biological target: T2, DNA polymerase gamma (Homo sapiens, UniProt P54098); experiment: Inhibition of human DNA polymerase-gamma assessed as reduction in [3H]dTTP incorporation in to activated calf thymus DNA substrate at 100 uM by scintillation counting method relative to control; conditions: human DNA polymerase-gamma enzyme, probe [3H]dTTP
T2 sequence (P54098 whole entry): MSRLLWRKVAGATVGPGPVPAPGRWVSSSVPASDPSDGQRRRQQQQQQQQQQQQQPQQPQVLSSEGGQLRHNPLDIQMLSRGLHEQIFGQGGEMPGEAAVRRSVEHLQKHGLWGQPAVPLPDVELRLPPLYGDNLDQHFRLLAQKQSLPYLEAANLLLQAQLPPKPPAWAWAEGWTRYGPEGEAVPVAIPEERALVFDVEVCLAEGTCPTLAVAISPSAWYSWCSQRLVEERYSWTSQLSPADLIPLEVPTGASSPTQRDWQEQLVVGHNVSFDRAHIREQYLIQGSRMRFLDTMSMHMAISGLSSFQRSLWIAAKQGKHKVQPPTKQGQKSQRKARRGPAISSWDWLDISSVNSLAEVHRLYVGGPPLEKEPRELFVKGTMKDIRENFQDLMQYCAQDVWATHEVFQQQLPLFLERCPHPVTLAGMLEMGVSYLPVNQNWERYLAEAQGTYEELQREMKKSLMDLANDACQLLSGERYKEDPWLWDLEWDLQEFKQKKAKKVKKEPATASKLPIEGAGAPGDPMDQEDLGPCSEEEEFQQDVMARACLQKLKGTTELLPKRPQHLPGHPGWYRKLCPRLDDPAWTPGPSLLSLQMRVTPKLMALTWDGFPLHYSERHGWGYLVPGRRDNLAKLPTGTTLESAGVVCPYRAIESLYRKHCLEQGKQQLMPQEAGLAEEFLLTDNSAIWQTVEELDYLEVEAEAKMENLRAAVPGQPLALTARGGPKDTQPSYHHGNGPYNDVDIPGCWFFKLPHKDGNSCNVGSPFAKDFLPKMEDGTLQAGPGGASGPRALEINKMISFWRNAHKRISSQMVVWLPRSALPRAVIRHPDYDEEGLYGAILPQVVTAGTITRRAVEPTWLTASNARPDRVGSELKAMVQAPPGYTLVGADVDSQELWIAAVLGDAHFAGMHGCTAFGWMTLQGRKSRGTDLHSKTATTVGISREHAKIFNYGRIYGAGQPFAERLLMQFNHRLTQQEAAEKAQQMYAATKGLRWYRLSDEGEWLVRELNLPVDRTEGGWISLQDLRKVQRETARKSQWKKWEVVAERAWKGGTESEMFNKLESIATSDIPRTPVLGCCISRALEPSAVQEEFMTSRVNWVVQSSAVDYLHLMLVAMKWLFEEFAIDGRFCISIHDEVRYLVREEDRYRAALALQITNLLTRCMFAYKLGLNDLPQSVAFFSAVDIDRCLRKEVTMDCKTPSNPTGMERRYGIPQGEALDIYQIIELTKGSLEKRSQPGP

RNA-directed RNA polymerase, sequence (O39930 whole entry): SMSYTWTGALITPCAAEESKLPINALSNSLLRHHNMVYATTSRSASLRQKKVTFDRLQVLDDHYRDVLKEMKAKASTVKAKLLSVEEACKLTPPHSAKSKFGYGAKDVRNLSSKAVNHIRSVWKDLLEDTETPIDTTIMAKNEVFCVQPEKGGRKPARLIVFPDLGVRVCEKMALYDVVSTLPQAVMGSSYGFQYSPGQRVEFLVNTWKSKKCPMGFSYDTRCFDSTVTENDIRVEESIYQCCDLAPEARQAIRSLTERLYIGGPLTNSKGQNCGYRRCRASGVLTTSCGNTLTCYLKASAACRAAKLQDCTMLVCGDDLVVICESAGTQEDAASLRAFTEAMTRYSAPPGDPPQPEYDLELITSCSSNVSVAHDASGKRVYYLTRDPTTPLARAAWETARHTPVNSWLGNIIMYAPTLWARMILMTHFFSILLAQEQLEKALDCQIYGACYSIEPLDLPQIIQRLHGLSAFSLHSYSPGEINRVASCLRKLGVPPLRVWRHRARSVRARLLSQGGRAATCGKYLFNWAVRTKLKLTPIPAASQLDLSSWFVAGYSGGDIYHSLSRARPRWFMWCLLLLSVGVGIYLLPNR

| Compound | pEC50 (Hepatitis C virus) | CC50 at 72 h [1] | pIC50 [2] | other results |
| --- | --- | --- | --- | --- |
| CC(C)OC(=O)[C@H](C)NP(=O)(OC[C@@]1(F)O[C@@H](n2ccc(=O)[nH]c2=O)[C@](C)(O)[C@@H]1O)Oc1cccc2ccccc12 (some centres not stated) | 7.70 | > 85 µM | – | – |
| C=C[C@]1(O)[C@H](n2ccc(=O)[nH]c2=O)O[C@](F)(COP(=O)(O)OP(=O)(O)OP(=O)(O)O)[C@H]1O | – | – | 5.19 | – |
| O=c1ccn([C@@H]2O[C@H](COP(=O)(O)OP(=O)(O)OP(=O)(O)O)[C@@H](O)[C@]2(O)CF)c(=O)[nH]1 | – | – | 6.55 | – |
| C#C[C@]1(F)[C@H](n2ccc(=O)[nH]c2=O)O[C@](F)(COP(=O)(O)OP(=O)(O)OP(=O)(O)O)[C@H]1O | – | – | 6.47 | – |
| CC(C)OC(=O)[C@H](C)NP(=O)(OC[C@H]1O[C@@H](n2ccc(=O)[nH]c2=O)[C@](C)(Cl)[C@@H]1O)Oc1ccccc1 (some centres not stated) | 6.92 | > 100 µM | – | – |
| CC(C)OC(=O)[C@H](C)N[P@@](=O)(OC[C@@]1(F)O[C@@H](n2ccc(=O)[nH]c2=O)[C@](C)(O)[C@@H]1O)Oc1ccccc1 | 6.03 | > 100 µM | – | – |
| O=c1ccn([C@@H]2O[C@](F)(COP(=O)(O)OP(=O)(O)OP(=O)(O)O)[C@@H](O)[C@]2(O)CF)c(=O)[nH]1 | – | – | 6.82 | – |
| CC(C)OC(=O)[C@H](C)NP(=O)(OC[C@@]1(F)O[C@@H](n2ccc(=O)[nH]c2=O)[C@](C)(Cl)[C@@H]1O)Oc1ccccc1 (some centres not stated) | 7.00 | > 100 µM | – | – |
| CC(C)OC(=O)[C@H](C)NP(=O)(OC[C@@]1(F)O[C@@H](n2ccc(=O)[nH]c2=O)[C@](C)(F)[C@@H]1O)Oc1ccccc1 (some centres not stated) | 6.51 | > 100 µM | – | – |
| C#C[C@]1(O)[C@H](n2ccc(=O)[nH]c2=O)O[C@](F)(COP(=O)(N[C@@H](C)C(=O)OC2CCCCC2)Oc2ccccc2)[C@H]1O (some centres not stated) | 7.15 | > 100 µM | – | – |
| C#C[C@]1(O)[C@H](n2ccc(=O)[nH]c2=O)O[C@](F)(COP(=O)(O)OP(=O)(O)OP(=O)(O)O)[C@H]1O | – | – | 7.41 | – |
| C[C@H](NP(=O)(OC[C@@]1(F)O[C@@H](n2ccc(=O)[nH]c2=O)[C@](C)(O)[C@@H]1O)Oc1ccccc1)C(=O)OC1CCCCC1 (some centres not stated) | 7.40 | 84 µM | – | – |
| CC[C@]1(O)[C@H](n2ccc(=O)[nH]c2=O)O[C@](F)(COP(=O)(O)OP(=O)(O)OP(=O)(O)O)[C@H]1O | – | – | 4.08 | – |
| CC[C@]1(O)[C@H](n2ccc(=O)[nH]c2=O)O[C@](F)(COP(=O)(N[C@@H](C)C(=O)OC(C)C)Oc2ccccc2)[C@H]1O (some centres not stated) | 4.37 | > 100 µM | – | – |
| CC(C)OC(=O)[C@H](C)NP(=O)(N[C@@H](C)C(=O)OC(C)C)OC[C@@]1(F)O[C@@H](n2ccc(=O)[nH]c2=O)[C@](C)(O)[C@@H]1O | 5.18 | > 100 µM | – | – |
| CC(C)OC(=O)[C@H](C)NP(=O)(OC[C@H]1O[C@@H](n2ccc(=O)[nH]c2=O)[C@](C)(F)[C@@H]1O)Oc1ccccc1 (some centres not stated) | 6.66 | > 100 µM | – | – |
| CC(C)OC(=O)[C@H](C)NP(=O)(OC[C@@]1(F)O[C@@H](n2ccc(=O)[nH]c2=O)[C@@](F)(Cl)[C@@H]1O)Oc1ccccc1 (some centres not stated) | 7.35 | > 100 µM | – | – |
| CC(C)OC(=O)[C@H](C)NP(=O)(OC[C@@]1(F)O[C@@H](n2ccc(=O)[nH]c2=O)[C@](C)(O)[C@@H]1O)Oc1ccc(Cl)cc1 (some centres not stated) | 7.10 | > 100 µM | – | – |
| C#C[C@@]1(O)[C@H](O)[C@@H](COP(=O)(O)OP(=O)(O)OP(=O)(O)O)O[C@H]1n1ccc(=O)[nH]c1=O | – | – | 7.57 | – |
| CCOC(=O)[C@H](C)NP(=O)(N[C@@H](C)C(=O)OCC)OC[C@@]1(F)O[C@@H](n2ccc(=O)[nH]c2=O)[C@](C)(O)[C@@H]1O | 5.12 | > 100 µM | – | – |
| C[C@H](NP(=O)(OC[C@@]1(F)O[C@@H](n2ccc(=O)[nH]c2=O)[C@](C)(O)[C@@H]1O)Oc1ccccc1)C(=O)OCC(C)(C)C (some centres not stated) | 7.40 | > 100 µM | – | – |
| O=c1ccn([C@@H]2O[C@](F)(COP(=O)(O)OP(=O)(O)OP(=O)(O)O)[C@@H](O)[C@]2(F)Cl)c(=O)[nH]1 | – | – | 6.72 | inhibition at 100 µM (DNA polymerase alpha): 75.8%; inhibition at 100 µM (DNA polymerase beta): 18.1%; inhibition at 100 µM (DNA polymerase gamma): 7.9% |
| C=C[C@]1(O)[C@H](n2ccc(=O)[nH]c2=O)O[C@](F)(COP(=O)(N[C@@H](C)C(=O)OC(C)C)Oc2ccccc2)[C@H]1O (some centres not stated) | 5.08 | > 100 µM | – | – |
| C#C[C@@]1(F)[C@H](O)[C@@H](COP(=O)(O)OP(=O)(O)OP(=O)(O)O)O[C@H]1n1ccc(=O)[nH]c1=O | – | – | 6.48 | – |
